Activity calls are given as the source filed them. The calls are words filed in the database; no cut-off is given here.

Assay [1] deals with DU-145. The experiment in a line: Induction of apoptosis in human DU145 cells assessed as late apoptotic cells at 2 uM after 24 hrs by Annexin V-FITC/propidium iodide staining based flow cytometry (reference value: 1.49%). It is filed as functional. (In general: A flow cytometer gives signals particle by particle.)
Assay [2] deals with DU-145. The assay is described as follows: Induction of mitochondrial membrane potential loss in human DU145 cells […] at 2 uM after 24 hrs by JC1 staining based flow cytometry. It is filed as functional, cell-based. In short, it runs like this:
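Cells (2x10^5/well) treated 24 h, trypsinized and pelleted (400 g, 5 min). Incubated with freshly made JC-1 working solution for 15 min at 37 °C, washed twice in assay buffer. Analysed by flow cytometry as percentage of J-aggregate versus J-monomer cells.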

In assay [3] the test system is HeLa. The assay is described as follows: Antiproliferative activity against human HeLa cells after 48 hrs by MTT assay. In kind it is functional, cell-based. In short, it runs like this: (§1)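 Cells in DMEM/10% FBS pre-incubated 24 h at 37 °C, then compound-treated 48 h (10 mM DMSO stock diluted in medium). MTT (10 µL of 5 mg/mL) added for 4 h; formazan dissolved in DMSO, absorbance read at 570 nm. IC50 = 50% inhibitory concentration, mean of three individual experiments.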
A general note: Formazan colour is commonly taken as a measure of viable cells.

Assay [4] concerns the target DNA topoisomerase 2-alpha (Homo sapiens) (UniProt P11388). The assay is described as follows: Poison activity at recombinant human topoisomerase-2 alpha assessed as linear DNA formation using pHOT1 kDNA as substrate at 100 uM after 10 mins by agarose gel electrophoresis method. In short, it runs like this:
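Five units human recombinant topo II, 10 min at 37 °C. Stopped with loading-dye stop buffer; products resolved on 1% agarose gel in TAE (catenated, decatenated, linear DNA).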

Assay [5] relates to DU-145. The assay is described as follows: Induction of apoptosis in human DU145 cells assessed as necrotic cells at 2 uM after 24 hrs by Annexin V-FITC/propidium iodide staining based flow cytometry (reference value: 1.65%). It is filed as functional.
Assay [6] has as its system DU-145. The experiment in a line: Antimigratory activity against human DU145 cells at 2 uM after 24 to 48 hrs by phase contrast microscopic based scratch assay. In kind it is functional, cell-based. An outline of the steps: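 DU-145 cells seeded at 2x10^5/well and grown to confluence; wound made with a sterile 200 µL tip, debris washed off with PBS. Fresh medium with compound at the indicated concentrations added. Migration followed by phase-contrast microscopy with images at 0, 24 and 48 h.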

The test system of assay [7] is DU-145. The experiment in a line: Induction of apoptosis in human DU145 cells assessed as early apoptotic cells at 2 uM after 24 hrs by Annexin V-FITC/propidium iodide staining based flow cytometry (reference value: 0.56%). In kind it is functional.
Assay [8] relates to DU-145. The experiment in a line: Induction of apoptosis in human DU145 cells assessed as morphological changes at 2 uM after 24 hrs by phase contrast microscopic method. It is filed as functional, cell-based. In short, it runs like this:
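DU-145 cells (2x10^5/well) plated overnight; medium replaced with fresh medium containing compound at indicated concentrations for 24 h. Cell morphology examined and photographed by phase-contrast microscopy.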

In assay [9] the test system is DU-145. The experiment in a line: Induction of apoptosis in human DU145 cells assessed as nuclear fragmentation at 2 uM after 24 hrs by Hoechst staining based fluorescence microscopic method. In kind it is functional, cell-based. In short, it runs like this: (§2)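 DU-145 cells (1x10^5/well) incubated overnight, then treated 24 h. After three PBS washes, stained with Hoechst (1 µg/ml) for 20 min at 37 °C and washed. Imaged by fluorescence microscopy; random fields counted for chromatin condensation and nuclear fragmentation.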

For assay [10], the system named is DU-145. The assay is described as follows: Cell cycle arrest in human DU145 cells assessed as accumulation at G2/M phase at 2 uM after 24 hrs by propidium iodide staining based flow cytometry relative to control. It is filed as functional. An outline of the steps:
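DU-145 cells (2x10^5/well) serum-starved 24 h to synchronize, then treated in complete medium for 24 h. Harvested and fixed in 70% ethanol at -20 °C for 30 min. RNase A (0.1 mg/mL, 37 °C, 30 min), then propidium iodide (50 µg/mL, 30 min on ice, dark). DNA content measured by flow cytometry.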

The test system of assay [11] is DU-145. The assay is described as follows: Induction of apoptosis in human DU145 cells assessed as nuclear condensation at 2 uM after 24 hrs by Hoechst staining based fluorescence microscopic method. It is filed as functional, cell-based. In short, it runs like this: as §2
Assay [12] has as its system MCF7. The experiment in a line: Antiproliferative activity against human MCF7 cells after 48 hrs by MTT assay. In kind it is functional, cell-based. The settings on record: MCF7, 48 h. In short, it runs like this:
as §1

Assay [13] has as its system HT-29. The assay is described as follows: Antiproliferative activity against human HT-29 cells after 48 hrs by MTT assay. The settings on record: HT-29, 48 h. In kind it is functional, cell-based. An outline of the steps: as §1
Assay [14] deals with DU-145. The experiment in a line: Antiproliferative activity against human DU145 cells after 48 hrs by MTT assay. The settings on record: DU-145, 48 h. In kind it is functional, cell-based. In short, it runs like this: as §1
In assay [15] the test system is DU-145. The assay is described as follows: Induction of ROS production in human DU145 cells at 2 uM after 24 hrs by DCFDA staining based fluorescence microscopic method. It is filed as functional, cell-based. An outline of the steps:
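DU-145 cells (2x10^5/well) plated overnight, then treated 24 h at indicated concentrations. Medium replaced with DCFDA (10 µM) for 30 min at room temperature in the dark. After PBS washes, fluorescence was imaged by microscopy and reported as mean fluorescence intensity.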

For assay [16], the system named is HepG2. The assay is described as follows: Antiproliferative activity against human HepG2 cells after 48 hrs by MTT assay. To be noted: HepG2, 48 h. In kind it is functional, cell-based. An outline of the steps: as §1
In assay [17] the test system is DU-145. The experiment in a line: Induction of apoptosis in human DU145 cells assessed as live cells at 2 uM after 24 hrs by Annexin V-FITC/propidium iodide staining based flow cytometry (reference value: 96.3%). In kind it is functional.
Assay [18] relates to A549. The assay is described as follows: Antiproliferative activity against human A549 cells after 48 hrs by MTT assay. In kind it is functional, cell-based. To be noted: A549, 48 h. In short, it runs like this:
as §1

Chain of DNA topoisomerase 2-alpha (Homo sapiens) (P11388 whole entry): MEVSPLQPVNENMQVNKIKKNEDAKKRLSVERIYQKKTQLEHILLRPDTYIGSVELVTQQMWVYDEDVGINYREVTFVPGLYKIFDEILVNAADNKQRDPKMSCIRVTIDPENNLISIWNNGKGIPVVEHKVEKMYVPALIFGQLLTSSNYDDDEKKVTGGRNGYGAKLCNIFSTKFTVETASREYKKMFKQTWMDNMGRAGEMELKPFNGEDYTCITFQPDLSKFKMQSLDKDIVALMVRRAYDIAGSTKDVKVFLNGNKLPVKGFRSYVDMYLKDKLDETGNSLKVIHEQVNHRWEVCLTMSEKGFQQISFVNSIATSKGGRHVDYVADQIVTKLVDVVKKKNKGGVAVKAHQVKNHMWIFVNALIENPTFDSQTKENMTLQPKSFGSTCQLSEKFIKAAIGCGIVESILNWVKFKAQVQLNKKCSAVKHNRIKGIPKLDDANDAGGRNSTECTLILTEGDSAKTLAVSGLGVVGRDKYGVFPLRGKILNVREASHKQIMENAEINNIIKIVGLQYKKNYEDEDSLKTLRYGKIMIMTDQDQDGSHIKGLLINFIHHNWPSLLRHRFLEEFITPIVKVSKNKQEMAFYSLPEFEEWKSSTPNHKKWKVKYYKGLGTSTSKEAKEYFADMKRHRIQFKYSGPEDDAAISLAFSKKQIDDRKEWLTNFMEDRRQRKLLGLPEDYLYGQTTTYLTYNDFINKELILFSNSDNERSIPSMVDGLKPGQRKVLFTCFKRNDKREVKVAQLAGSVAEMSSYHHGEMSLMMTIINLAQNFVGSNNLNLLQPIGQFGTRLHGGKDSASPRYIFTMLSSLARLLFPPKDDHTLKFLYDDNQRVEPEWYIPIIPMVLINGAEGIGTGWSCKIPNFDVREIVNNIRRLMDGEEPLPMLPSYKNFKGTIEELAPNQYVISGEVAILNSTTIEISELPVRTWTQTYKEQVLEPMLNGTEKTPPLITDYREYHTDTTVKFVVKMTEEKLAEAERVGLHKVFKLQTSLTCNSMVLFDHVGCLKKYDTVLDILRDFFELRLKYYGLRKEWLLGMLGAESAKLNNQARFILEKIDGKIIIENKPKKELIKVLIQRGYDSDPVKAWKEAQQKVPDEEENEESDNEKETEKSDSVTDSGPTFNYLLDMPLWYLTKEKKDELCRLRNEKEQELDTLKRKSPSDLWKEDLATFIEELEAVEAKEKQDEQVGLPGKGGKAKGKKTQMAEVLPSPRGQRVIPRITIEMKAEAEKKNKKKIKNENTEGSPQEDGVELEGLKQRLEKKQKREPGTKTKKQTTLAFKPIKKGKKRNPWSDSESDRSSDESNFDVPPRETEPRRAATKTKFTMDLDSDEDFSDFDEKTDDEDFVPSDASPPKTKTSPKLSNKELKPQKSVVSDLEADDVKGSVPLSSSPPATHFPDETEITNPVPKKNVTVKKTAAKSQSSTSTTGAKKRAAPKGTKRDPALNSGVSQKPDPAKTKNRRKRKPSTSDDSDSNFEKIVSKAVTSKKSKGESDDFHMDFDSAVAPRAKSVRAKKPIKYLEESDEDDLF

Broadly, the IC50 is the concentration that inhibits the measured activity by half. A lower IC50 goes with greater potency. With `COc1cc([C@@H]2c3cc4c(cc3[C@@H](O[C@@H]3O[C@@H]5CO[C@@H](C)O[C@H]5[C@H](O)[C@H]3O)[C@H]3COC(=O)[C@H]23)OCO4)cc(OC)c1O` [ETOPOSIDE], the Activity in assay [1] amounted to 3.86%; in assay [5], 0.53%; in assay [7], 4.52%; in assay [10], 71.53%; in assay [17], 91.09%. The outcome in [2], in assay [4], in [6], in assay [8], in assay [9] and in [11] was Active. In assay [15], the result was Active. The IC50 in [3] stood at 2710 nM; in assay [12], 1620 nM; in assay [13], 1870 nM; in assay [14] it was 2350 nM; in [16], 2840 nM; in [18] it was 1970 nM.

Source of the values: ChEMBL document CHEMBL4251626, “4β-amidotriazole linked podophyllotoxin congeners: DNA topoisomerase-IIα inhibition and potential anticancer agents for prostate cancer” (Eur J Med Chem, 2018).
